In ChEMBL document CHEMBL1129950, “Structural requirements for binding of anandamide-type compounds to the brain cannabinoid receptor” (J Med Chem, 1997):

Tests used:
Cannabinoid receptor 1 [1] = molecular target: T1, Cannabinoid receptor 1 (Homo sapiens, UniProt P21554); assay: Binding affinity against the cannabinoid receptor
Outline: (§1)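 Whole rat brain synaptosomal membranes (2.4-3.8 µg protein) were competed against 38-48 fmol [3H]HU-243. Drug was serially diluted in 5 mg/mL fatty-acid-free BSA. Final 1 mL held 45 mM Tris-HCl, 2.7 mM MgCl2, 0.9 mM EDTA and 0.58 mg BSA. Incubation was 30 °C, 90 min. Bound ligand was separated by centrifugation, and pellet tips were scintillation-counted. Ki came from displacement.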

Cannabinoid receptor 1 [2] = molecular target: Cannabinoid receptor 1 (Rattus norvegicus, UniProt P20272); assay: In vitro binding affinity was determined against rat brain Cannabinoid receptor 1
Outline: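 Drug was serially diluted in 5 mg/mL fatty-acid-free BSA. Final 1 mL held 45 mM Tris-HCl, 2.7 mM MgCl2, 0.9 mM EDTA and 0.58 mg BSA. Incubation was 30 °C, 90 min. Bound ligand was separated by centrifugation, and pellet tips were scintillation-counted. Ki came from displacement.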

Cannabinoid receptor 1 [3] = molecular target: T1, Cannabinoid receptor 1; assay: Binding affinity against the Cannabinoid receptor 1 in the presence of PMSF (experiment 2)
Cannabinoid receptor 1 [4] = molecular target: T1, Cannabinoid receptor 1; assay: Binding affinity against the cannabinoid receptor (expt 1); outline: as §1
Cannabinoid receptor 1 [5] = molecular target: T1, Cannabinoid receptor 1; assay: Binding affinity against the cannabinoid receptor in the presence of PMSF (expt 1)
Cannabinoid receptor 1 [6] = molecular target: T1, Cannabinoid receptor 1; assay: Binding affinity against the cannabinoid receptor in the presence of PMSF (expt 3)
Cannabinoid receptor 1 [7] = molecular target: T1, Cannabinoid receptor 1; assay: Binding affinity against the cannabinoid receptor in the presence of PMSF
Cannabinoid receptor 1 [8] = molecular target: T1, Cannabinoid receptor 1; assay: Binding affinity against the cannabinoid receptor in the presence of PMSF (experiment 2)
Cannabinoid receptor 1 [9] = molecular target: T1, Cannabinoid receptor 1; assay: Binding affinity against the cloned human Cannabinoid receptor 1
Cannabinoid receptor 1 [10] = molecular target: T1, Cannabinoid receptor 1; assay: Binding affinity against the cloned human Cannabinoid receptor 1; no activity

T1 sequence (P21554 whole entry): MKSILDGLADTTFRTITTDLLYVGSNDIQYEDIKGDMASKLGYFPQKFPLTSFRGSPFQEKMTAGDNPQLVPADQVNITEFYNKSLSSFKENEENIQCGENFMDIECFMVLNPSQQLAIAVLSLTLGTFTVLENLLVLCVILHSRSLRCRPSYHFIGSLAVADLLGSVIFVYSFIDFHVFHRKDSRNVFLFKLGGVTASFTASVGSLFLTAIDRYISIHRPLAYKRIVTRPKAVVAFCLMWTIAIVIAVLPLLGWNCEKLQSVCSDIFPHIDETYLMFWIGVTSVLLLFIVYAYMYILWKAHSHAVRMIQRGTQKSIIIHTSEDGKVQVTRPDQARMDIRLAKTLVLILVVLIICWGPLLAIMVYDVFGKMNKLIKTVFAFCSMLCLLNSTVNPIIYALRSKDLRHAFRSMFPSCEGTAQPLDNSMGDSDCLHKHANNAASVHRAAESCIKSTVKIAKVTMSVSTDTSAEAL
Cannabinoid receptor 1 (Rattus norvegicus, UniProt P20272), sequence (P20272 whole entry): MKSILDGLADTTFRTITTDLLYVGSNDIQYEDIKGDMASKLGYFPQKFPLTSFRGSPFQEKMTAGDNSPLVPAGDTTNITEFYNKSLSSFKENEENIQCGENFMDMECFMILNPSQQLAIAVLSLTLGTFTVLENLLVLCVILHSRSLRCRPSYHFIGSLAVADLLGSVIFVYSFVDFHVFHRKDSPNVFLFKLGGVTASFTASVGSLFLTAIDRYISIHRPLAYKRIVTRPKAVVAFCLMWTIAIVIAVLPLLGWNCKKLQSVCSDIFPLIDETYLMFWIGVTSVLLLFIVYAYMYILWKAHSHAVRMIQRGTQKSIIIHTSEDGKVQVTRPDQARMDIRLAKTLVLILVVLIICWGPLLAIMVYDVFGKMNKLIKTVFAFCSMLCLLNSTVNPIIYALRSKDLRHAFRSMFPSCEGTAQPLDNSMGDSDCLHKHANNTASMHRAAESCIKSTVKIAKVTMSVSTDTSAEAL

Compound	Ki (Cannabinoid receptor 1 [2]; read-out: Ki)	also measured
CCCCC/C=C\C/C=C\C/C=C\CCCCCCC(=O)NCCO		Ki (Cannabinoid receptor 1 [1]): 598 nM
CCCCC/C=C\C/C=C\CCCCCCCCCC(=O)NCCO	1500 nM	
CCCCC/C=C\C/C=C\C/C=C\C/C=C\CCCC(=O)N(C)CCO	> 10000 nM	Ki (Cannabinoid receptor 1 [3]): 4980 nM; Ki (Cannabinoid receptor 1 [4]): 5240 nM
CCCCC/C=C\C/C=C\C/C=C\C/C=C\CCCC(=O)NC(C)(C)C	139 nM	
CCCCC/C=C\C/C=C\C/C=C\C/C=C\CCCC(=O)N[C@@H](C)CC	377 nM	
CCCCC/C=C\C/C=C\C/C=C\C/C=C\CCCC(=O)NCCCC	236 nM	Ki (Cannabinoid receptor 1 [1]): 30 nM
CCCCC/C=C\C/C=C\C/C=C\C/C=C\CCCC(=O)N(C)C	> 1000 nM	
CCCCC/C=C\C/C=C\C/C=C\C/C=C\CCCC(=O)NC	60 nM	
CCCCC/C=C\C/C=C\C/C=C\C/C=C\CCCC(=O)N(CC)CC	> 1000 nM	
CC/C=C/C/C=C\C/C=C\C/C=C\CCCCC(=O)NCCO	> 1000 nM	
CCCCC/C=C\C/C=C\C/C=C\C/C=C\CCCC(=O)N(CCC)CCO	> 10000 nM	
CCCCC/C=C\C/C=C\C/C=C\C/C=C\CCC(C)C(=O)NCCO (configuration not stated)		Ki (Cannabinoid receptor 1 [5]): 53 nM; Ki (Cannabinoid receptor 1 [6]): 53 nM
CCCCC/C=C\C/C=C\C/C=C\C/C=C\CCCC(=O)NCCC(C)C	575 nM	Ki (Cannabinoid receptor 1 [7]): 1860 nM
CCCCC/C=C\C/C=C\C/C=C\C/C=C\CCC(C)C(=O)NCCC (configuration not stated)	7.4 nM	
CCCCC/C=C\C/C=C\C/C=C\C/C=C\CCCC(=O)NCCN(CC)CC	> 1000 nM	
CCCCC/C=C\C/C=C\C/C=C\C/C=C\CCCC(=O)NCCOP(=O)(O)O	191 nM	
CCCCC/C=C\C/C=C\C/C=C\C/C=C\CCCC(=O)NC(C)(C)CC	447 nM	
CC/C=C/C/C=C\C/C=C\CCCCCCCCCC(=O)NCCO	> 10000 nM	
CC/C=C/C/C=C\C/C=C\CCCCCCCC(=O)NCCO		Ki (Cannabinoid receptor 1 [2]): Not Active
CCCCC/C=C\C/C=C\C/C=C\C/C=C\CCC(C)(C)C(=O)NCCC	6.9 nM	
CCCCCC#CCC#CCC#CCC#CCCCC(=O)NCCO		Ki (Cannabinoid receptor 1 [2]): Not Active
CCCCCCCC/C=C\CCCCCCCCCC(=O)NCCO	> 1000 nM	Ki (Cannabinoid receptor 1 [8]): > 10000 nM
CCCCC/C=C\C/C=C\C/C=C\C/C=C\CCCC(=O)NC(CO)C(=O)O (configuration not stated)	> 10000 nM	

Compound	Ki (Cannabinoid receptor 1 [2]; read-out: Ki)	also measured
CCCCC/C=C\C/C=C\C/C=C\C/C=C\CCC(C)C(=O)NC(C)C (configuration not stated)	8.4 nM	
CC/C=C/C/C=C\C/C=C\C/C=C\C/C=C\C/C=C/CCC(=O)NCCO		Ki (Cannabinoid receptor 1 [9]): 12200 nM
CC/C=C/C/C=C\C/C=C\C/C=C\C/C=C/CCCC(=O)NCCO	162 nM	Ki (Cannabinoid receptor 1 [8]): 1470 nM
CCCCC/C=C\C/C=C\C/C=C\C/C=C\CCCC(=O)N(CC)CCO	> 10000 nM	
CCCCC/C=C\C/C=C\C/C=C\C/C=C\CCCC(=O)NC(C)(C)CO	162 nM	
CCCCC/C=C\C/C=C\C/C=C\C/C=C\CCCC(=O)NC(C)C	13.6 nM	
CCCCC/C=C\C/C=C\C/C=C\C/C=C\CCC(C)(C)C(=O)N[C@H](C)CO	31.1 nM	
CCCCC/C=C\C/C=C\C/C=C\C/C=C\CCC(C)(C)C(=O)NC[C@H](C)O	46.6 nM	
CCCCC/C=C\C/C=C\C/C=C\C/C=C\CCC(C)(C)C(=O)N[C@@H](C)CO	191 nM	
CCCCC/C=C\C/C=C\C/C=C\C/C=C\CCCC(=O)NO	> 1000 nM	
CCCCC/C=C\C/C=C\C/C=C\C/C=C\CCCC(=O)NCCCO		Ki (Cannabinoid receptor 1 [9]): 364 nM; Ki (Cannabinoid receptor 1 [1]): 13 nM; Ki (Cannabinoid receptor 1 [7]): 189 nM
CCCCC/C=C\C/C=C\C/C=C\C/C=C\CCCC(=O)NCCCCC	> 1000 nM	
CCCCC/C=C\C/C=C\C/C=C\C/C=C\CCCC(=O)N[C@H](C)CC	240 nM	
CCCCC/C=C\C/C=C\C/C=C\C/C=C\CCCC(=O)NC(C)C(O)c1ccccc1 (configuration not stated)	> 1000 nM	
CCCCC/C=C\C/C=C\C/C=C\C/C=C\CCC(C)(C)C(=O)NCCO	25.5 nM	Ki (Cannabinoid receptor 1 [8]): 47 nM; Ki (Cannabinoid receptor 1 [5]): 47 nM; Ki (Cannabinoid receptor 1 [1]): 41 nM
CCCCC/C=C\C/C=C\C/C=C\C/C=C\CCC(C)(C)C(=O)NC(C)C	7.2 nM	
CCCCC/C=C\C/C=C\C/C=C\C/C=C\CCCC(=O)NCCC	11.7 nM	Ki (Cannabinoid receptor 1 [1]): 7.3 nM
CCCCC/C=C\C/C=C\C/C=C\C/C=C\CCCC(=O)NCCOC	85.2 nM	Ki (Cannabinoid receptor 1 [1]): 650 nM; Ki (Cannabinoid receptor 1 [7]): 1820 nM
CCCCC/C=C\C/C=C\CCCCCCCC(=O)NCCO (stereo in doubt; 37) [LINOLEOYLETHANOLAMIDE]		Ki (Cannabinoid receptor 1 [9]): > 41400 nM
CCCCC/C=C\C/C=C\C/C=C\C/C=C\CCCC(N)=O [ARACHIDONAMIDE]	> 1000 nM	Ki (Cannabinoid receptor 1 [9]): 9600 nM
CCCCC/C=C\C/C=C\C/C=C\C/C=C\CCCC(=O)NCC(=O)O [ARACHIDONOYL GLYCINE]	> 10000 nM	
CCCCCCCCCCCCCCCC(=O)NCCO [PALMIDROL]		Ki (Cannabinoid receptor 1 [10]): Not Active; Ki (Cannabinoid receptor 1 [2]): Not Active
